Tests used:
[1] = Genotoxicity in Salmonella typhimurium TA1535 harboring pSK1002 assessed as survival at 0.0005 mg/ml in absence of Sprague-Dawley rat liver S9 fraction after by SOS/umu assay relative to control; type: toxicity, organism-based; settings: salmonella enterica subsp. enterica serovar typhimurium, read-out: Survival
[2] = Genotoxicity in Salmonella typhimurium TA1535 harboring pSK1002 assessed as survival at 0.0005 mg/ml in presence of Sprague-Dawley rat liver S9 fraction after by SOS/umu assay relative to control; type: toxicity, organism-based; settings: salmonella enterica subsp. enterica serovar typhimurium, read-out: Survival
[3] = system: Plasmodium falciparum; assay: Ratio of IC50 for antiplasmodial activity against chloroquine-sensitive Plasmodium falciparum 3D7 late forms infected in human RBC incubated for 15 mins followed by compound removal and further incubation for 48 hrs by [3H]-hypoxanthine incorporation assay to IC50 for antiplasmodial activity against chloroquine-sensitive Plasmodium falciparum 3D7 late forms infected in human RBC using compound …; type: functional
[4] = Drug encapsulation in liposomes assessed as encapsulation efficiency in citrate/phosphate buffered measured after ultracentrifugation by UV/Vis spectroscopy relative to untreated control; type: physicochemical; settings: artificial membrane
How it was run: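 Compound loaded into DSPC:cholesterol:DSPE-PEG2000-Mal:DOPE-Rho (84.5:10:5:0.5) liposomes using a citrate (pH 4.0)/PBS pH gradient. Drug measured by UV/vis after SDS disruption at each step: citrate liposomes, after buffer exchange to PBS (chloroquine added to preformed liposomes here), and after ultracentrifugation. Encapsulation efficiency = % of drug that is encapsulated out of total drug in the sample.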

[5] = system: Plasmodium falciparum; assay: Ratio of IC50 for antiplasmodial activity against chloroquine-sensitive Plasmodium falciparum 3D7 ring forms infected in human RBC incubated for 15 mins followed by compound removal and further incubation for 48 hrs by [3H]-hypoxanthine incorporation assay to IC50 for antiplasmodial activity against chloroquine-sensitive Plasmodium falciparum 3D7 ring forms infected in human RBC using compound …; type: functional
[6] = system: Plasmodium falciparum; assay: Antiplasmodial activity against Plasmodium falciparum 3D7 late stage forms infected in immunoliposome encapsulated compound pre-loaded human RBC by [3H]-hypoxanthine incorporation assay; type: functional, organism-based; settings: 3D7, Erythrocyte
[7] = system: Plasmodium falciparum; assay: Antiplasmodial activity against Plasmodium falciparum 3D7 ring stage forms infected in human non-washed human RBC containing full drug dosages by [3H]-hypoxanthine incorporation assay; type: functional, organism-based; settings: 3D7, Erythrocyte
[8] = system: Plasmodium falciparum; assay: Ratio of IC50 for antiplasmodial activity against Plasmodium falciparum 3D7 ring stage forms infected in immunoliposome encapsulated compound pre-loaded human RBC by [3H]-hypoxanthine incorporation assay to IC50 for antiplasmodial activity against Plasmodium falciparum 3D7 ring stage forms infected in human non-washed human RBC containing full drug dosages by [3H]-hypoxanthine incorporation assay; type: functional
[9] = system: Plasmodium falciparum; assay: (§1) Antiplasmodial activity against chloroquine-sensitive Plasmodium falciparum 3D7 late forms infected in human RBC incubated for 15 mins followed by compound removal and further incubation for 48 hrs by [3H]-hypoxanthine incorporation assay; type: functional, organism-based; settings: 3D7, Erythrocyte
[10] = system: Plasmodium falciparum; assay: as §1, with “RBC using compound encapsulated in to immunoliposome targeted to GPA” for “RBC”; type: functional, organism-based; settings: 3D7, Erythrocyte

Row | Structure (SMILES) | viability at 0.0005 mg/ml [1] [%] | viability at 0.0005 mg/ml [2] [%] | Ratio IC50 [3] | Activity [4] [%] | Ratio IC50 [5] | IC50 [6] [nM] | IC50 [7] [nM] | Ratio IC50 [8] | IC50 [9] [nM] | IC50 [10] [nM]
1 | OC(CCN1CCN(C(c2ccccc2)c2ccccc2)CC1)c1ccc(F)c(F)c1 (stereo not given) | 110 | 94.7 |  |  |  |  |  |  |  | 
2 | N#Cc1ccc(N2CCC(NCCC(O)c3ccc(F)c4ccccc34)CC2)c(C(F)(F)F)c1 (stereo in doubt; 72) |  |  | 5.2 | 101.4 | 5.9 | 443 | 181 | 2.8 | 916 | 175
